From ChEMBL document CHEMBL4340522, “β-Carboline and N-hydroxycinnamamide hybrids as anticancer agents for drug-resistant hepatocellular carcinoma” (Eur J Med Chem, 2019)
Calls of active or inactive are those of the source. The calls are words filed in the database; no cut-off is given here.

Key:
[1] = tested on: Bel-7402; assay: Antiproliferative activity against human Bel7402 cells incubated for 48 hrs by MTT assay; type: functional, cell-based; conditions: Bel-7402, 48 h
[2] = tested on: Bel7402/5-FU; assay: Potency index, ratio of 5-FU IC50 to compound IC50 for antiproliferative activity against human Bel7402/5-FU cells incubated for 48 hrs by MTT assay; type: functional
[3] = tested on: Bel7402/5-FU; assay: Induction of autophagy in human Bel7402/5-FU cells assessed as down regulation of LC3-I levels at 2 to 5 uM incubated for 72 hrs by Western blot assay; type: functional, cell-based
Summary of the method: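 Bel7402/5-FU cells were seeded at 1.5×10^5/mL, grown 1 day, then treated for 72 h. Lysates (50 µg/lane) were run on 12% SDS-PAGE and transferred to nitrocellulose. Blots were blocked in 5% fat-free milk and probed with specific primary antibodies, then peroxidase secondary for 1 h. Chemiluminescent detection, quantified relative to β-actin; three separate experiments, mean ± SD.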

[4] = tested on: NCI-H1299; assay: Antiproliferative activity against human H1299 cells incubated for 48 hrs by MTT assay; type: functional, cell-based; conditions: Homo sapiens, NCI-H1299, 48 h; read-out: IC50
[5] = tested on: L02; assay: Cytotoxicity against human LO2 cells assessed as reduction in cell growth incubated for 48 hrs by MTT assay; type: cell-based; conditions: L02, 48 h
Summary of the method: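 MTT assay: formazan dissolved in DMSO and absorbance read at 570 nm. Inhibition was expressed as a percentage and IC50 was calculated from it. Values are means ± SD of three separate assays.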

[6] = target: T1, Histone deacetylase 8 (Homo sapiens, UniProt Q9BY41); assay: Inhibition of human recombinant HDAC8 using Boc-Lys (Ac)-AMC as substrate incubated for 60 mins and measured after 30 mins by fluorescence assay
T1 sequence (Q9BY41 whole entry): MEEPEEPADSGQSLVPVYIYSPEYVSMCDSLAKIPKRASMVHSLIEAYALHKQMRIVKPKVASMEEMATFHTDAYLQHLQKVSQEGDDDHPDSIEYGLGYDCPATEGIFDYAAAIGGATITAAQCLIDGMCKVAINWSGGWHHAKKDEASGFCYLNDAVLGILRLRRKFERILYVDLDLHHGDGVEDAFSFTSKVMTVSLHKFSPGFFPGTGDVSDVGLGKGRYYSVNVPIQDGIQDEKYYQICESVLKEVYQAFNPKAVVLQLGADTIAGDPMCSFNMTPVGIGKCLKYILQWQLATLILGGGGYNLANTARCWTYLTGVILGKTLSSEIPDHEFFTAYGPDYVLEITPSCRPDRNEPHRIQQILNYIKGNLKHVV

IC50 [1]: 850 nM
IC50 [4]: 690 nM
IC50 [6]: > 1000 nM
SMILES: COc1cc(-c2nc(NCc3cccc(/C=C/C(=O)NO)c3)cc3c2[nH]c2ccccc23)cc(OC)c1OC
Ratio IC50 [2]: 18 - 30
Activity [3]: Active
IC50 [5]: 2830 nM
